B1: tRNA (parent)
chain: GUUCCGUUGGCGUAAUGGUAACGCGUCUCCCUCCUAAGGAGAAGACUGCGGGUUCGAGUCCCGUACGGAACG

Variants at the floor of the assay were thinned out.

The variants in this series derive from B1. The series can be described thus: yeast fitness relative to wild type (ratio to wild type); higher = fitter; tRNA-Arg(CCU), competitive growth, 37 C, YPD. The essentials: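 Start and end populations of a pooled competition were compared by 100-nucleotide paired-end sequencing of gene amplicons. The Saccharomyces cerevisiae strains carried tRNA-Arg(CCU) gene variants at the native genomic locus, synthesised with a 3% per-site mutation rate at 69 sites, and competed in YPD at 37°C for 24 hours in six parallel replicates. Darwinian fitness relative to wild type was based on the change in genotype frequencies. Genotypes required ≥ 100 starting reads, and estimates < 0.5 were set to 0.5.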
On to GUUCCGUGGGCGUAAUAGUAACGCGUCUCCCUCCUAAGGAGAAGACUGCGGGUUCCAGUCCCGUACGGAACG [U8G G17A G56C], for which the yeast fitness was ≤ 0.5.
To GUUCCGUUAGCGUAAUGGUUACGCGUCUCCCUCCUAAGGAGAAGACUGCGGGUUCGAGUCCCGUACGGAACG [G9A A20U] belongs 0.829.
To GUUCCGUGGGCGUAAUGGUAACGCGUCACCCUCGUAAGCAGAAGACUGCGGGUUCGGGUCCCGUAUGGAACG [U8G U28A C34G G39C A57G C66U] belongs ≤ 0.5; to GUUCCGUGGGCAGAAUGGUAAGGGGUCUCCCUCCUGCGGAGAAGACUGCGGGUUCGUGUCCCGUACGCAACG [U8G G12A U13G C22G C24G A36G A37C A57U G68C], 0.589.
To GUUCCGUGGGCGUAAUGGUAACGCGUCUCCCUCCUAAGGAGAAGACGGAGGGUUCGAGUCCCGUACGGUACG [U8G U47G C49A A69U] belongs ≤ 0.5; to GUUCCGUGGGCGUAAUGGUAACGCGCCUCCCUCCUAAGGAGAAGACUGCGGGUUCGAGUUCCGUACGGAACG [U8G U26C C60U], ≤ 0.5; to GUUCCGUGGGCGUAAUGGUAACGCGUCUCCCUCCUAAGGAGAAGACUACGGGUUCGAGUCCCGUACGGAACG [U8G G48A], 0.531.
Consider GUUCCGUGGGCGUAAUAGUCAGGCGUCUGCCUCGUAAGGAGAAGACUGCGGGUUCGAGUCCCGUACGAAACG [U8G G17A A20C C22G C29G C34G G68A], for which the yeast fitness came out at 0.606.
To GUUCCGUUAGCGUUAUGGUAUCGCGUCUCCCUCCUAAGGAGAAGACUGCGGGUUCGAGUCCCGUGCGGAACG [G9A A14U A21U A65G] belongs 0.556.
Under GUUCCGUGGGCGUAAUGGUAACGCGACUCCCUCCUAAGGAGACGACUGCGGGUUCGAGUCCCGUACGGAACG [U8G U26A A43C] stands 0.55; under GUUCCGUGGGCGUAAUGGUAACGCGUCUCCCUCUUAAGGAGAAGACUGCGGGUUCGAGUCCCGUAGGGAACG [U8G C34U C66G], ≤ 0.5.
Under GUUCCGUGGGCGUAAUGGUAACGCGUCACCCUCAUAAGGAGAAGACUGCGGGUUCGAGUCCCGUAAGGAACG [U8G U28A C34A C66A] stands ≤ 0.5; under GUUCCGUUAGCGUAGUGGUAACGCGUCUCCCUCCUAAGGAGAAGACUGCGGGUUCGAGUCCCGUACGGAACG [G9A A15G], 0.884.
Consider GUUCCGUGGGCGUAAUGGUAACGCCUCUCCCUCCUAAGGACAAGACUGCGGGUUCGAGUCCCGUACGGAACG [U8G G25C G41C], for which the yeast fitness was 0.644.
For the variant GUUCCGUUAGCGUAAUGGUGACGCGUCUCCCUCCUAAGGAGAAGACUGCGGGUUCGAGUCCUGUACGGAACG [G9A A20G C62U], the yeast fitness was found to be 0.736.
Under GUUCCGUGGGCGCAAUGGUAACGCGUCUCCCUCCUCAGGAGAAGACUGCGGGCUCGAGUCCCGUACGGAACG [U8G U13C A36C U53C] stands ≤ 0.5; under GUUCCGUGGGCGUAAUGGUAACGCGUCUCCCUCCUAAGGAGAAGACUGCGGGUUCGAGUCCGGUACGGAACG [U8G C62G], 0.533; under GUUCCGUGGCCGGAAUGGUAACGCGUCUCCCUCCUAAGGAGAAGACUGCGGGUUGGAGACCCGUACGGAACG [U8G G10C U13G C55G U59A], ≤ 0.5.
For the variant GUUCCGUGUGCGUAAUGGUAACGCGUCUCACUCCUAAGGAGAAGACUGCGGGUUCGAGUCACGUACGGAACG [U8G G9U C30A C61A], the yeast fitness amounted to 0.539.
As for GUUCCGUGCGCGUAAUGGUAACGCGUCUCCCUCCUAAGGAGAAGACUGCGGGUUCGAGUCCCGUACGAAACG [U8G G9C G68A], the yeast fitness is ≤ 0.5.
To GUUCCGUGGGCGUAAUGGUAACGCGUCUCCCUCCUAAGGAGAAGACUGCGGGUUCGAUUCCCGUGCAGAACG [U8G G58U A65G G67A] belongs 0.547; to GUUCCGUGGGCAUAAUGGUAACGCGUCUCCCACCUAAGGAGAAGACUGCCGCUUUGAGUCCCGUACGGAACG [U8G G12A U32A G50C G52C C55U], ≤ 0.5; to GUUCCGUGGGCGUAAUGGUAACGCGACUCCUUCCUAAGGAGAAGACUGCGGGUUCGAGUCCCGUACGGAACG [U8G U26A C31U], 0.52.
To GUUCCGUGGGCGUAAUGGUAACGCGACUCCCUCCUAAGGAGACGACUGUGGGUUGGAGUACCGUACGGAACG [U8G U26A A43C C49U C55G C60A] belongs ≤ 0.5; to GUUCCGUUAGCGUAAUGGUGUCGCGUCUCCCUCCUAAGGAGAAGACUGCGGGUUCGAGUCCCGUACGGAACG [G9A A20G A21U], 0.57.
Under GUUCCGUGGGCGUAAUAGUAACGGGUCUCCCUCCUAAGGAGAAGACUGCGGGUUCGACUCCCGUACGGAACG [U8G G17A C24G G58C] stands ≤ 0.5; under GUUCCGUGGCCGGAAUGGUAACGCGUCUACCUCGUAAGGAGACGACUGCGGGUUCGAGUGCCGUACGGAACG [U8G G10C U13G C29A C34G A43C C60G], ≤ 0.5; under GUUCCGUGGGCGUAAUGGUAACGCGUCUCCCUCCAAAGGAGAAGACUGCGGGUUCGAGUCCCGUACGGAACG [U8G U35A], ≤ 0.5.
Take GUUCCGUGGGCGUAAUGGUAACGCGUCUCCCUCCUAAGGAGAAGACUGCGGGUUCGAGUGCCGUACGGAACG [U8G C60G]: the yeast fitness was ≤ 0.5.
With GUUCCGUGGGCGUAAUGGUAACGCCUCUCCCUCCUAAGGAGAAGACUGCGGCUUCGAGUCCCGUACGGAACG [U8G G25C G52C], the yeast fitness was ≤ 0.5.
To GUUCCGUUAGCGUCAUGGUAACGCGUCUCCCUCCUAAGGAGGAGACUGGGGGUCCGAGUCCCCUACGGAUCG [G9A A14C A42G C49G U54C G63C A70U] belongs ≤ 0.5.
To GUUCCGUGGCCGUAAUGGAAAUGCGUCUCCCUCCUAAGGAGAAGACUGCGGGUUGGAGUCCCGUACGGAACG [U8G G10C U19A C22U C55G] belongs ≤ 0.5.
To GUUCCGUGGGCGUAAUGGUAACGCGUCUCCCUCCGAAGGAGAAGACUGCGGGUUCGAGUCCCGUACGGACCG [U8G U35G A70C] belongs 0.536; to GUUCCGUGGGCGUAAUGGUAACGCGUCUCCCUCCAAAGGAAAAGACUGCGGGUAUGAGUCCCGUACGGAACG [U8G U35A G41A U54A C55U], ≤ 0.5; to GUUCCGUGGGCAUAAUGGUAACGCGUCUCCCUCCUACGGAGAUGACUGCGGGUUCGAGUCCCGUAAGGACCG [U8G G12A A37C A43U C66A A70C], 0.597.
GUUCCGUGGACGUAAUGGUAACGCGUCUCCCUCCUAAGGAGAAGACUGCGGGUUCGAGUCCCGUACGGAACG [U8G G10A]: the yeast fitness is ≤ 0.5.
As for GUUCCGUGGGCGUAAUGGUAACGCGUCUCCCUCCUAAGGAGAAGACUGCGAGUUCGAGUCCCGUACGGAACG [U8G G51A], the yeast fitness is ≤ 0.5.

Values taken from the RNAGym collection of RNA variant scans (doi:10.1126/science.aae0568).
